Measurements as given in ChEMBL document CHEMBL3232775, “Synthesis and evaluation of amide side-chain modified Agomelatine analogues as potential antidepressant-like agents” (Bioorg Med Chem Lett, 2014).
Calls of active or inactive are those of the source. The rule behind the calls is not given here.

How the values were obtained:
[1] = Cytotoxicity against human HEK293 cells assessed as inhibitory rate at 80 uM after 24 hrs by MTT assay; assay type: cell-based; settings: read-out: INH
Summary of the method: (§1)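 Human normal liver L02 cells and human embryonic kidney 293 cells treated with compound at 80 μM for 24 h. Viability of untreated cells taken as 100%; inhibitory rate reported as mean ± SD of three independent experiments.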

[2] = Octanol-water partition coefficient, log P of the compound; assay type: physicochemical
PC-12 = experiment: Inhibition of corticosterone-induced rat PC12 cells lesions assessed as protection rate at 1.25 uM after 24 hrs by MTT assay; assay type: functional; set-up: scale not given: the % may be the effect or the level left
Summary of the method: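 Rat PC12 cells injured with corticosterone and co-treated with compound at 1.25 μM, absorbance read 24 h after treatment. Protection rate = (A_d − A_c)/A_c × 100%, where A_c is the mean absorbance of corticosterone-only controls and A_d that of corticosterone plus compound. Six independent experiments, ± SD.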

[3] = Cytotoxicity against human L02 cells assessed as inhibitory rate at 80 uM after 24 hrs by MTT assay; assay type: cell-based; settings: read-out: INH; summary of the method: as §1
Mus musculus = experiment: Antidepressant activity in C57 mouse assessed as decrease in immobility time at 32 mg/kg, ip on days 2 to 15 by forced swimming test; assay type: functional, organism-based; set-up: dose 32 mg/kg

SMILES	cytotoxicity at 24 h, 80 µM [1] [%]	logP [2]	Activity (PC-12) [%]	cytotoxicity at 24 h, 80 µM [3] [%]	Activity (Mus musculus)
COc1ccc2cccc(CCNC(=O)N3CCCC3)c2c1	28.4	-0.52	9.8	19.3	
COc1ccc2cccc(CCN3C(=O)CCC3=O)c2c1	8.1	1.87	-16.8	8.5	
COc1ccc2cccc(CCNC(=O)N(C)CCO)c2c1	7.1	1.12	-19.5	5.5	
CNCCC(Oc1ccc(C(F)(F)F)cc1)c1ccccc1 (stereo not drawn) [FLUOXETINE]			19.7		
COc1ccc2cccc(CCNC(C)=O)c2c1 [AGOMELATINE]	26.6	1.62	26.2	20.2	
COc1ccc2cccc(CCNC(=O)N3CCCCC3)c2c1	16.6	2.81	-11.5	22.6	
COc1ccc2cccc(CCNC(=O)CC3(CC(=O)O)CCCC3)c2c1	13.4	-1.17	-17.5	4.1	
COc1ccc2cccc(CCN3C(=O)C(C)=C(C)C3=O)c2c1	9.6	1.53	34.2	13.8	Active
COc1ccc2cccc(CCNC(=O)CCC(=O)O)c2c1	13.9	1.35	11	3.1	
COc1ccc2cccc(CCN3C(=O)C(Cl)=C(Cl)C3=O)c2c1	17.2	1.99	-12.8	3.4	
COc1ccc2cccc(CCNC(=O)N3CCN(C)CC3)c2c1	46.6	1.88	13.6	20.1	
COc1ccc2cccc(CCN3C(=O)CC(C)(C)CC3=O)c2c1	41.9	2.78	-50.3	10.4	
COc1ccc2cccc(CCNC(=O)N3CCC3)c2c1	28.4	1.56	15.7	18.4	
COc1ccc2cccc(CCNC(=O)/C(Cl)=C(\Cl)C(=O)O)c2c1	18.6	1.18	-8.4	3.8	
COc1ccc2cccc(CCNC(=O)/C(C)=C(\C)C(=O)O)c2c1	13.2	2.01	2.8	5.8	
COc1ccc2cccc(CCNC(=O)/C=C/C(=O)O)c2c1	33	1.54	23.2	3.4	inactive
COc1ccc2cccc(CCNC(=O)CC(C)(C)CC(=O)O)c2c1	34.1	1.75	6.3	5.7	
COc1ccc2cccc(CCNC(=O)N3CCC(c4ccccc4)CC3)c2c1	16.5	2.05	2.5	8.6	
COc1ccc2cccc(CCNC(=O)N3CCN(C(=O)OC(C)(C)C)CC3)c2c1	13.3	1.06	6.3	3	
CCN1CCN(C(=O)NCCc2cccc3ccc(OC)cc23)CC1	3.9	1.35	-7.7	3.1	
COc1ccc2cccc(CCN3C(=O)c4ccc(Br)cc4C3=O)c2c1	11.5	2.57	-10.5	9.1	
